In brackets after ≈: the same amount, converted by molar mass. Activity calls are given as the source filed them. The calls are words filed in the database; no cut-off is given here.
Columns and labels:
[1] = system: AGS; assay: Antiinflammatory activity in human AGS cells assessed as inhibition of IL-8 production at 5 ug/mL after 24 hrs; format: functional, cell-based
Procedure, shortened: (§1)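 AGS gastric adenocarcinoma cells were grown in F-12K with 10% FBS. They were seeded at 1 × 10⁵/mL for 24 h, preincubated 1 h with compound at 5 or 0.5 µg/mL, then exposed to H. pylori.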

[2] = system: [Candida] sake; assay: Antifungal activity against Candida sake after 24 hrs by broth microdilution method; format: functional; conditions: Fermentozyma sake
Procedure, shortened: (§2)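 Candida isolates from respiratory-tract specimens, tested by NCCLS broth microdilution in Sabouraud dextrose broth. Serial compound dilutions inoculated to 10³/mL, with fungus-only and medium-only controls. Incubated 24 h at 37 °C. MIC was the lowest concentration with complete visible growth inhibition.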

[3] = system: Escherichia coli; assay: Antibacterial activity against Escherichia coli after 18 to 22 hrs by broth microdilution method; format: functional
Procedure, shortened: (§3)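 Clinical respiratory-tract isolates from patients, subcultured for purity and identified conventionally. Broth microdilution per NCCLS in Mueller–Hinton II broth; each plate had growth controls (bacteria, no compound) and medium-only controls. Incubation 18–22 h at 35 °C. MIC taken as the lowest concentration giving complete growth inhibition by unaided eye.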

[4] = Cytotoxicity against human EAhy926 cells assessed as cell survival at 5 ug/mL after 24 hrs by trypan blue exclusion assay; format: cell-based, EA.hy 926; conditions: read-out: Survival
Procedure, shortened: (§4)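 EAhy cells in DMEM (high glucose) with 10% FBS, at 1 × 10⁵/mL in exponential growth and 60–70% confluent, were exposed 24 h at 37 °C to compounds from DMSO stocks (final DMSO ≤0.5%). Controls were cells alone or with DMSO, and 1 mM sodium nitroprusside as positive control. Cells were scraped, mixed 1:1 with 0.4% Trypan blue and counted on a hemocytometer by two operators. Result given as % viable cells.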

[5] = system: Helicobacter pylori; assay: Antibacterial activity against metronidazole-resistant Helicobacter pylori NCTC 11637 after 72 hrs by agar dilution method; format: functional; conditions: NCTC 11637, 72 h
Procedure, shortened: (§5)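 H. pylori clinical isolates (ATCC 43504 control each session) stored at -80 °C and subcultured twice on Columbia agar with 10% horse serum and 0.25% yeast extract. Suspensions of 0.5 McFarland were spotted by Steer's replicator at about 5 × 10⁵ CFU/spot onto agar with twofold compound dilutions. Plates were incubated 72 h at 37 °C in 10% CO₂. MIC was the lowest concentration without visible growth.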

[6] = system: Enterococcus faecalis; assay: Antibacterial activity against Streptococcus faecalis after 18 to 22 hrs by broth microdilution method; format: functional; procedure, shortened: as §3
[7] = system: Proteus vulgaris; assay: Antibacterial activity against Proteus vulgaris after 18 to 22 hrs by broth microdilution method; format: functional; procedure, shortened: as §3
[8] = Cytotoxicity against human EAhy926 cells assessed as cell survival at 0.05 ug/mL after 24 hrs by trypan blue exclusion assay; format: cell-based, EA.hy 926; conditions: read-out: Survival; procedure, shortened: as §4
[9] = system: Enterobacter; assay: Antibacterial activity against Enterobacter after 18 to 22 hrs by broth microdilution method; format: functional; procedure, shortened: as §3
[10] = system: Staphylococcus aureus; assay: Antibacterial activity against Staphylococcus aureus after 18 to 22 hrs by broth microdilution method; format: functional; procedure, shortened: as §3
[11] = system: Helicobacter pylori; assay: Antibacterial activity against metronidazole-resistant Helicobacter pylori isolate 1 after 72 hrs by agar dilution method; format: functional; conditions: isolate 1, 72 h; procedure, shortened: as §5
[12] = system: Klebsiella pneumoniae; assay: Antibacterial activity against Klebsiella pneumoniae after 18 to 22 hrs by broth microdilution method; format: functional; procedure, shortened: as §3
[13] = system: Staphylococcus haemolyticus; assay: Antibacterial activity against Staphylococcus haemolyticus after 18 to 22 hrs by broth microdilution method; format: functional; procedure, shortened: as §3
[14] = system: Helicobacter pylori; assay: Antibacterial activity against metronidazole-resistant Helicobacter pylori isolate 8 after 72 hrs by agar dilution method; format: functional; conditions: isolate 8, 72 h; procedure, shortened: as §5
[15] = system: Staphylococcus epidermidis; assay: Antibacterial activity against Staphylococcus epidermidis after 18 to 22 hrs by broth microdilution method; format: functional; procedure, shortened: as §3
[16] = system: Helicobacter pylori; assay: Antibacterial activity against metronidazole-resistant Helicobacter pylori isolate 20 after 72 hrs by agar dilution method; format: functional; conditions: isolate 20, 72 h; procedure, shortened: as §5
[17] = system: Citrobacter freundii; assay: Antibacterial activity against Citrobacter freundii after 18 to 22 hrs by broth microdilution method; format: functional; procedure, shortened: as §3
[18] = system: Klebsiella oxytoca; assay: Antibacterial activity against Klebsiella oxytoca after 18 to 22 hrs by broth microdilution method; format: functional; procedure, shortened: as §3
[19] = system: Helicobacter pylori; assay: Antibacterial activity against Helicobacter pylori ATCC 43504 clinical isolates after 72 hrs by agar dilution method; format: functional; conditions: ATCC 43504, 72 h
Procedure, shortened: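 Agar dilution per NCCLS. Twenty clinical strains from duodenal ulcer or gastritis patients, with ATCC 43504 as control in each session, were subcultured twice on Columbia agar plus 10% horse serum and 0.25% yeast extract (72 h, 37 °C, 10% CO₂). Inoculum of 0.5 McFarland in Wilkins Chalgren broth, about 5 × 10⁵ CFU/spot by Steer's replicator. Plates held twofold compound dilutions down to 0.0039 µg/mL and were incubated 72 h at 37 °C, 10% CO₂. MIC was the lowest concentration inhibiting visible growth.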

[20] = system: Pichia kudriavzevii; assay: Antifungal activity against Candida krusei after 24 hrs by broth microdilution method; format: functional; procedure, shortened: as §2
[21] = system: AGS (Homo sapiens); assay: Cytotoxicity against human AGS cells assessed as cell survival at 50 ug/mL after 24 hrs by MTT assay
[22] = system: Klebsiella aerogenes; assay: Antibacterial activity against Enterobacter aerogenes after 18 to 22 hrs by broth microdilution method; format: functional; procedure, shortened: as §3
[23] = Cytotoxicity against human EAhy926 cells assessed as cell survival at 5 ug/mL after 24 hrs by MTT assay; format: cell-based, EA.hy 926; conditions: read-out: Survival
[24] = Cytotoxicity against human EAhy926 cells assessed as cell survival at 50 ug/mL after 24 hrs by trypan blue exclusion assay; format: cell-based, EA.hy 926; conditions: read-out: Survival; procedure, shortened: as §4
[25] = system: Candida albicans; assay: Antifungal activity against Candida albicans after 24 hrs by broth microdilution method; format: functional; procedure, shortened: as §2
[26] = system: Helicobacter pylori; assay: Antibacterial activity against metronidazole-resistant Helicobacter pylori isolate 18 after 72 hrs by agar dilution method; format: functional; conditions: isolate 18, 72 h; procedure, shortened: as §5
[27] = system: AGS; assay: Antiinflammatory activity in human AGS cells assessed as inhibition of IL-8 production at 0.5 ug/mL after 24 hrs; format: functional, cell-based; procedure, shortened: as §1
[28] = Cytotoxicity against human EAhy926 cells assessed as cell survival at 0.5 ug/mL after 24 hrs by MTT assay; format: cell-based, EA.hy 926; conditions: read-out: Survival
[29] = Cytotoxicity against human EAhy926 cells assessed as cell survival at 0.5 ug/mL after 24 hrs by trypan blue exclusion assay; format: cell-based, EA.hy 926; conditions: read-out: Survival; procedure, shortened: as §4
[30] = system: Staphylococcus hominis; assay: Antibacterial activity against Staphylococcus hominis after 18 to 22 hrs by broth microdilution method; format: functional; procedure, shortened: as §3

Row | Compound | inhibition [1] | MIC [2] | MIC [3] | viability at 24 h, 5 ug/mL [4] | MIC [5] | MIC [6] | MIC [7] | viability at 24 h, 0.05 ug/mL [8] | MIC [9] | MIC [10] | MIC [11] | MIC [12] | MIC [13] | MIC [14] | MIC [15] | MIC [16] | MIC [17] | MIC [18] | MIC50 [19] | MIC90 [19] | other results
1 | O=C(O)c1ccc(NC(=O)c2cc3ccc(O)cc3oc2=O)cc1 | inactive | > 128 µg/mL | > 128 µg/mL | 92% | 8 µg/mL (≈ 24.6 µM) | > 128 µg/mL | > 128 µg/mL | 98% | > 128 µg/mL | > 128 µg/mL | 8 µg/mL (≈ 24.6 µM) | > 128 µg/mL | > 128 µg/mL | 4 µg/mL (≈ 12.3 µM) | > 128 µg/mL | 8 µg/mL (≈ 24.6 µM) | > 128 µg/mL | > 128 µg/mL | 8 µg/mL (≈ 24.6 µM) | 16 µg/mL (≈ 49.2 µM) | MIC [20]: > 128 µg/mL; viability at 24 h, 50 ug/mL [21]: 77%; MIC [22]: > 128 µg/mL; viability at 24 h, 5 ug/mL [23]: 99%; viability at 24 h, 50 ug/mL [24]: 82%; MIC [25]: > 128 µg/mL; MIC [26]: 8 µg/mL (≈ 24.6 µM); inhibition [27]: inactive; viability at 24 h, 0.5 ug/mL [28]: 99%; viability at 24 h, 0.5 ug/mL [29]: 93%; MIC [30]: > 128 µg/mL
2 | CCOC(=O)c1ccc(NC(=O)c2cc3cc(OC)ccc3oc2=O)cc1 | inactive | > 128 µg/mL | > 128 µg/mL | 42% | 4 µg/mL (≈ 10.9 µM) | > 128 µg/mL | > 128 µg/mL | 72% | > 128 µg/mL | > 128 µg/mL | 8 µg/mL (≈ 21.8 µM) | > 128 µg/mL | > 128 µg/mL | 4 µg/mL (≈ 10.9 µM) | > 128 µg/mL | 4 µg/mL (≈ 10.9 µM) | > 128 µg/mL | > 128 µg/mL | 4 µg/mL (≈ 10.9 µM) | 8 µg/mL (≈ 21.8 µM) | MIC [20]: > 128 µg/mL; viability at 24 h, 50 ug/mL [21]: 41%; MIC [22]: > 128 µg/mL; viability at 24 h, 5 ug/mL [23]: 58%; viability at 24 h, 50 ug/mL [24]: 36%; MIC [25]: > 128 µg/mL; MIC [26]: 4 µg/mL (≈ 10.9 µM); inhibition [27]: inactive; viability at 24 h, 0.5 ug/mL [28]: 98%; viability at 24 h, 0.5 ug/mL [29]: 67%; MIC [30]: > 128 µg/mL
3 | CCOC(=O)c1ccc(NC(=O)c2cc3ccc(O)cc3oc2=O)cc1 | inactive | > 128 µg/mL | > 128 µg/mL | 92% | 8 µg/mL (≈ 22.6 µM) | > 128 µg/mL | > 128 µg/mL | 96% | > 128 µg/mL | > 128 µg/mL | 8 µg/mL (≈ 22.6 µM) | > 128 µg/mL | > 128 µg/mL | 4 µg/mL (≈ 11.3 µM) | > 128 µg/mL | 2 µg/mL (≈ 5.66 µM) | > 128 µg/mL | > 128 µg/mL | 8 µg/mL (≈ 22.6 µM) | 8 µg/mL (≈ 22.6 µM) | MIC [20]: > 128 µg/mL; viability at 24 h, 50 ug/mL [21]: 78%; MIC [22]: > 128 µg/mL; viability at 24 h, 5 ug/mL [23]: 82%; viability at 24 h, 50 ug/mL [24]: 64%; MIC [25]: > 128 µg/mL; MIC [26]: 8 µg/mL (≈ 22.6 µM); inhibition [27]: inactive; viability at 24 h, 0.5 ug/mL [28]: 99%; viability at 24 h, 0.5 ug/mL [29]: 95%; MIC [30]: > 128 µg/mL
